From ChEMBL document CHEMBL1131142 (J Med Chem, 1998)
Activity calls are given as the source filed them. The calls are words filed in the database; no cut-off is given here.

Legend:
Rattus norvegicus [1] = assay: Compound tested in vivo for inhibition of sorbital accumulation in the sciatic nerve of streptozotocin- induced diabetic rat; No significant inhibition at 30 mg/kg; assay type: functional, organism-based; set-up: dose 30 mg/kg
[2] = molecular target: Aldo-keto reductase family 1 member B1 (Sus scrofa, UniProt P80276); assay: In vitro inhibitory activity against aldose reductase in porcine lens.
In short: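 Partially purified porcine lens AR: lens homogenate in 250 mM phosphate pH 7.4 with 2 mM mercaptoethanol, 20000g supernatant, 40-60% ammonium sulfate cut. Assay mix: 100 mM phosphate pH 6.5, 0.2 mM NADPH, 1.5 mM DL-glyceraldehyde, 0.4 M Li2SO4, 7.0 mU/mL enzyme; 37 °C; A340 decrease over 1 min. IC50 read graphically from log concentration-inhibition curve.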

Rattus norvegicus [3] = species on record: Rattus norvegicus; assay: Dose required for inhibition of sorbital accumulation in the sciatic nerve of streptozotocin- induced diabetic rat.; assay type: functional
In short: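 Oral dosing of streptozotocin-diabetic rats once daily for 5 days; sciatic nerve taken 4 h after final dose. Nerve sorbitol assayed fluorometrically via sorbitol dehydrogenase-generated NADH (ex 365/em 430 nm).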

Rattus norvegicus [4] = assay: Tested in vivo for inhibition of sorbital accumulation in the sciatic nerve of streptozotocin- induced diabetic rat; % Inhibition at 30 mg/kg; assay type: functional
Rattus norvegicus [5] = assay: Tested in vivo for inhibition of sorbital accumulation in the sciatic nerve of streptozotocin- induced diabetic rat;NS=No significant inhibition at 100 mg/kg; assay type: functional, organism-based; set-up: dose 100 mg/kg
Rattus norvegicus [6] = assay: Compound tested in vivo for inhibition of sorbital accumulation in the sciatic nerve of streptozotocin- induced diabetic rat; No significant inhibition at 1 mg/kg; assay type: functional, organism-based; set-up: dose 1 mg/kg
Rattus norvegicus [7] = assay: Compound tested in vivo for inhibition of sorbital accumulation in the sciatic nerve of streptozotocin- induced diabetic rat; % Inhibition at 1 mg/Kg; assay type: functional
Rattus norvegicus [8] = assay: Tested in vivo for inhibition of sorbital accumulation in the sciatic nerve of streptozotocin- induced diabetic rat; % Inhibition at 100 mg/kg; assay type: functional
Rattus norvegicus [9] = assay: Compound tested in vivo for inhibition of sorbital accumulation in the sciatic nerve of streptozotocin- induced diabetic rat at 100 mg/kg; assay type: functional
Rattus norvegicus [10] = assay: Compound tested for inhibition of sorbital accumulation in the sciatic nerve of streptozotocin- induced diabetic rat; % Inhibition at 1 mg/kg; assay type: functional
Rattus norvegicus [11] = assay: Compound tested in vivo for inhibition of sorbital accumulation in the sciatic nerve of streptozotocin- induced diabetic rat; No significant inhibition at 100 mg/kg; assay type: functional, organism-based; set-up: dose 100 mg/kg

Structure (SMILES)	IC50 [2] [nM]	inhibition in vivo at 30 mg/kg (Rattus norvegicus [4]) [%]	other results
COc1ccc(CN2C(=O)c3cccn3C3(CC(=O)NC3=O)C2=O)cc1OC (configuration not stated)	–	–	inhibition (Rattus norvegicus [1]): inactive
O=C1CC2(C(=O)N1)C(=O)N(Cc1ccccc1Cl)C(=O)c1cccn12 (configuration not stated)	37	97	ED50 (Rattus norvegicus [3]): 5.8 mg/kg/day
O=C(O)CCC1C(=O)N(Cc2ccc(Br)cc2F)C(=O)c2cccn21 (configuration not stated)	803	–	inhibition (Rattus norvegicus [5]): inactive
O=C(O)CC1C(=O)N(Cc2ccc(Br)cc2F)C(=O)c2cccn21 (configuration not stated)	165	–	inhibition (Rattus norvegicus [5]): inactive
COc1ccc2c(C(=S)N(C)CC(=O)O)cccc2c1C(F)(F)F [TOLRESTAT]	15	–	ED50 (Rattus norvegicus [3]): 26.7 mg/kg/day
O=C1CC2(C(=O)N1)C(=O)N(Cc1ccc(Br)cc1F)C(=O)c1cc(Br)c(Br)n12 (configuration not stated)	52	–	inhibition (Rattus norvegicus [6]): inactive
O=C1CC2(C(=O)N1)C(=O)N(Cc1ccc(F)cc1F)C(=O)c1cccn12 (configuration not stated)	–	98	ED50 (Rattus norvegicus [3]): 5.4 mg/kg/day
Nc1ccc(CN2C(=O)c3cccn3C3(CC(=O)NC3=O)C2=O)cc1 (configuration not stated)	140	33.4	–
O=C1CC2(C(=O)N1)C(=O)N(Cc1ccc(Br)cc1F)C(=O)c1ccc(Cl)n12 (configuration not stated)	–	–	inhibition in vivo at 1 mg/kg (Rattus norvegicus [7]): 20.2%
O=C(O)CC1C(=O)NC(=O)c2cccn21 (configuration not stated)	> 10000	–	inhibition in vivo at 100 mg/kg (Rattus norvegicus [8]): 12.5%
COc1ccc(CN2C(=O)c3cccn3C3(CC(=O)NC3=O)C2=O)c(OC)c1 (configuration not stated)	350	–	inhibition (Rattus norvegicus [1]): inactive
O=C1CC2(C(=O)N1)C(=O)N(Cc1ccccc1F)C(=O)c1cccn12 (configuration not stated)	–	98	ED50 (Rattus norvegicus [3]): 1.3 mg/kg/day
O=C1CC2(C(=O)N1)C(=O)N(Cc1ccc(Br)cc1)C(=O)c1cccn12 (configuration not stated)	–	108	ED50 (Rattus norvegicus [3]): 0.48 mg/kg/day
CC(C)N1C(=O)c2cccn2C(CC(=O)O)C1=O (configuration not stated)	> 10000	–	inhibition in vivo at 100 mg/kg (Rattus norvegicus [8]): 12.9%
O=C1CC2(C(=O)N1)C(=O)N(Cc1ccc(Br)cc1F)C(=O)c1ccc(Br)n12 (configuration not stated)	–	–	inhibition (Rattus norvegicus [6]): inactive
CN1C(=O)c2cccn2C(CCC(=O)O)C1=O (configuration not stated)	> 10000	–	inhibition (Rattus norvegicus [5]): inactive
O=C1CC2(C(=O)N1)C(=O)N(Cc1ccc(Cl)c(Cl)c1)C(=O)c1cccn12 (configuration not stated)	–	112	ED50 (Rattus norvegicus [3]): 0.6 mg/kg/day
O=C1CC2(C(=O)N1)C(=O)N(Cc1ccc([N+](=O)[O-])cc1)C(=O)c1cccn12 (configuration not stated)	–	102	ED50 (Rattus norvegicus [3]): 10.8 mg/kg/day
CN1C(=O)c2cccn2C(CC(=O)O)C1=O (configuration not stated)	> 10000	–	inhibition in vivo at 100 mg/kg (Rattus norvegicus [8]): 12.8%
CN1CC(=O)n2cccc2C1=O	7500	–	inhibition in vivo at 100 mg/kg (Rattus norvegicus [8]): 55.7%
O=C1CC2(C(=O)N1)C(=O)N(Cc1ccc(Cl)cc1)C(=O)c1cccn12 (configuration not stated)	38	105	ED50 (Rattus norvegicus [3]): 1.5 mg/kg/day
O=C1CC2(C(=O)N1)C(=O)N(Cc1cccc(Cl)c1)C(=O)c1cccn12 (configuration not stated)	35	99.4	ED50 (Rattus norvegicus [3]): 3.8 mg/kg/day
O=C(O)CCC1C(=O)N(Cc2ccc(Cl)c(Cl)c2)C(=O)c2cccn21 (configuration not stated)	132	–	inhibition in vivo at 100 mg/kg (Rattus norvegicus [9]): 17.2%
O=C1CC2(C(=O)N1)C(=O)N(Cc1ccccc1)C(=O)c1cccn12 (configuration not stated)	–	69.1	–

Structure (SMILES)	IC50 [2] [nM]	inhibition in vivo at 30 mg/kg (Rattus norvegicus [4]) [%]	other results
O=C1CC2(C(=O)N1)C(=O)N(Cc1ccccc1Br)C(=O)c1cccn12 (configuration not stated)	–	82.6	–
O=C(O)Cc1nn(Cc2ccc(Br)cc2F)c(=O)c2ccccc12 [PONALRESTAT]	21	–	ED50 (Rattus norvegicus [3]): 11 mg/kg/day
CC(=O)c1cc2n(c1)C1(CC(=O)NC1=O)C(=O)N(Cc1ccc(Br)cc1F)C2=O (configuration not stated)	210	–	inhibition in vivo at 1 mg/kg (Rattus norvegicus [7]): 26.6%
CC(C)N1C(=O)c2cccn2C(CCC(=O)O)C1=O (configuration not stated)	> 10000	–	inhibition (Rattus norvegicus [5]): inactive
O=C1CC2(C(=O)N1)C(=O)N(Cc1ccc(Br)cc1F)C(=O)c1cc(Br)cn12 (configuration not stated)	–	–	inhibition in vivo at 1 mg/kg (Rattus norvegicus [7]): 28.8%
CN(CC(=O)O)C(=O)c1ccc[nH]1	5000	–	inhibition in vivo at 100 mg/kg (Rattus norvegicus [8]): 23.7%
COc1ccc(CN2C(=O)c3cccn3C3(CC(=O)NC3=O)C2=O)cc1 (configuration not stated)	–	46.7	–
O=C1CC2(C(=O)N1)C(=O)N(Cc1ccc(C(F)(F)F)cc1)C(=O)c1cccn12 (configuration not stated)	–	88.4	–
O=C1C[C@]2(C(=O)N1)C(=O)N(Cc1ccc(Br)cc1F)C(=O)c1cccn12	190	–	ED50 (Rattus norvegicus [3]): > 100 mg/kg/day
COC(=O)CN(C)C(=O)c1ccc[nH]1	> 10000	–	inhibition in vivo at 100 mg/kg (Rattus norvegicus [8]): 38%
O=C(O)CCC1C(=O)NC(=O)c2cccn21 (configuration not stated)	> 10000	–	inhibition (Rattus norvegicus [5]): inactive
CN1C(=O)c2cccn2C2(CC(=O)NC2=O)C1=O (configuration not stated)	280	51.2	–
O=C1CC2(C(=O)N1)C(=O)N(CCc1ccccc1)C(=O)c1cccn12 (configuration not stated)	270	15.3	–
O=C1CC2(C(=O)N1)C(=O)N(Cc1ccc(F)cc1)C(=O)c1cccn12 (configuration not stated)	–	58.8	–
O=C1CC2(C(=O)N1)C(=O)N(Cc1cccc(Br)c1)C(=O)c1cccn12 (configuration not stated)	–	102	–
O=C1CC2(C(=O)N1)C(=O)NC(=O)c1cccn12 (configuration not stated)	630	33.2	–
Cc1ccc(CN2C(=O)c3cccn3C3(CC(=O)NC3=O)C2=O)cc1 (configuration not stated)	–	65.8	–
O=C1CC2(C(=O)N1)C(=O)N(Cc1ccc(Cl)cc1F)C(=O)c1cccn12 (configuration not stated)	–	110	ED50 (Rattus norvegicus [3]): 0.74 mg/kg/day
O=C1CC2(C(=O)N1)C(=O)N(Cc1ccc(Br)cc1F)C(=O)c1cccn12 (configuration not stated)	45	115	ED50 (Rattus norvegicus [3]): 0.3 mg/kg/day; inhibition in vivo at 1 mg/kg (Rattus norvegicus [10]): 105%
O=C1CC2(C(=O)N1)C(=O)N(c1ccccc1)C(=O)c1cccn12 (configuration not stated)	200	27.2	–
O=C(O)CC1C(=O)N(Cc2ccc(Cl)c(Cl)c2)C(=O)c2cccn21 (configuration not stated)	131	–	inhibition (Rattus norvegicus [11]): inactive
O=C1CC2(C(=O)N1)C(=O)N(Cc1ccc(Br)cc1F)C(=O)c1cc(Cl)cn12 (configuration not stated)	–	–	inhibition in vivo at 1 mg/kg (Rattus norvegicus [7]): 23%
O=C1C[C@@]2(C(=O)N1)C(=O)N(Cc1ccc(Br)cc1F)C(=O)c1cccn12	15	–	ED50 (Rattus norvegicus [3]): 0.18 mg/kg/day
